Reference: ChEMBL document CHEMBL1142507, “Novel potent and selective Ca2+ release-activated Ca2+ (CRAC) channel inhibitors. Part 3: synthesis and CRAC channel inhibitory activity of 4'-[(trifluoromethyl)pyrazol-1-yl]carboxanilides” (Bioorg Med Chem, 2008)

Tests used:
Mus musculus [1] = assay: Inhibition of trinitrochlorobenzene-induced contact hypersensitivity in 1 hr before pretreated CD1 mouse assessed as ear swelling at 30 mg/kg, po; assay type: functional
Outline: (§1)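 Mice challenged with TNCB on both sides of the ear pinna. Compound given orally 1 h before TNCB exposure, with 0.5% MC vehicle given orally to control animals. Ear thickness measured by dial gauge 24 h after challenge and swelling calculated from the pre-exposure value.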

[2] = Inhibition of VOC channel-mediated calcium influx in […] PC12-h5 cells; assay type: cell-based; details: Rattus norvegicus, PC-12
Outline: (§2)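 PC12-h5 cells (1 × 10⁶ cells/ml) loaded with 1 µM Fura-2/AM for 45 min at room temperature in HEPES buffer pH 7.4, then washed. Depolarized with 50 mM KCl for 20 min. Intracellular Ca²⁺ measured at the 20 min endpoint from the 340/380 nm excitation ratio (500 nm emission), with compound autofluorescence subtracted.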

Jurkat [3] = assay: Inhibition of PHA-induced IL2 production in human Jurkat T lymphocytes; assay type: functional, cell-based
Outline: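 Jurkat T cells (5 × 10⁶ cells/ml) stimulated with PHA (20 µg/ml) for 20 h. IL-2 in the supernatant quantified by human IL-2 ELISA.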

[4] = Inhibition of CRAC channel-mediated calcium influx in human Jurkat cells; assay type: cell-based
Outline: (§3)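 Jurkat cells (2 × 10⁶ cells/ml) loaded with 1 µM Fura-2/AM for 45 min at room temperature in HEPES buffer pH 7.4 (NaCl 137, KCl 5.8, MgCl₂ 1, CaCl₂ 2.5, glucose 5, HEPES 10 mM), then washed. Thapsigargin-induced Ca²⁺ influx read by 340/380 nm excitation, 500 nm emission, with cell-free compound fluorescence subtracted. IC50 taken from percent inhibition.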

Jurkat [5] = assay: Selectivity ratio of IC50 for VOC channel in […] PC12-h5 cells over IC50 for CRAC channel in human Jurkat cells
Rattus norvegicus = assay: Inhibition of ovalbumin-induced airway eosinophilia in BN rat po dosed 1 hr before antigen challenge assessed as number of eosinophils in bronchoalveolar levage fluid after 24 hrs; assay type: functional; details: Lung
Outline: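 Sensitized rats were challenged 3 weeks later with aerosolized 1% (w/v) ovalbumin for 15 min. Compound given orally 1 h before exposure. BAL performed 24 h after challenge. Total white cells counted with a blood cell counter. Eosinophils identified morphologically on smears and eosinophil number per animal calculated. ED50 derived.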

PC-12 = assay: Inhibition of VOC channel-mediated calcium influx in […] PC12-h5 cells at 10 uM; assay type: cell-based; details: Rattus norvegicus; outline: as §2
Mus musculus [6] = assay: Inhibition of trinitrochlorobenzene-induced contact hypersensitivity in 1 hr before orally pretreated CD1 mouse assessed as ear swelling; assay type: functional; details: CD1, po; outline: as §1
Jurkat [7] = assay: Inhibition of CRAC channel-mediated calcium influx in human Jurkat cells at 10 uM; assay type: cell-based; outline: as §3

Row | IC50 [2] | IC50 (Jurkat [3]) | IC50 [4] | SMILES | inhibition in vivo at 30 mg/kg (Mus musculus [1]) | Ratio IC50 (Jurkat [5]) | ED50 (Rattus norvegicus) | inhibition (PC-12) | ED50 (Mus musculus [6]) | inhibition (Jurkat [7])
1 | 2900 nM | 15 nM | 82 nM | Cc1nnsc1C(=O)Nc1ccc(-n2nc(C(F)(F)F)cc2Cl)cc1 | 42% | 35 | – | – | – | –
2 | – | 160 nM | 270 nM | Nc1cncc(C(=O)Nc2ccc(-n3nc(C(F)(F)F)cc3C(F)(F)F)cc2)c1 | 59% | > 37 | 4.4 mg/kg | 14% | – | –
3 | 4700 nM | 17 nM | 150 nM | Cc1nnsc1C(=O)Nc1ccc(-n2nc(C(F)(F)F)cc2C(F)(F)F)cc1 | 100% | 31 | 2.4 mg/kg | – | 1.1 mg/kg | –
4 | 3100 nM | – | 210 nM | Cc1cncc(C(=O)Nc2ccc(-n3nc(C(F)(F)F)cc3C(F)(F)F)cc2)c1 | – | 15 | – | – | – | –
5 | – | 93 nM | 250 nM | O=C(Nc1ccc(-n2nc(C(F)(F)F)cc2C(F)(F)F)cc1)c1cccnc1 | 62% | > 40 | – | 30% | – | –
6 | 3500 nM | – | 400 nM | Cc1nnsc1C(=O)Nc1ccc(-n2nc(C(F)(F)F)c3c2CCC3)cc1 | – | 8.8 | – | – | – | –
7 | 2900 nM | – | 120 nM | COc1ncccc1C(=O)Nc1ccc(-n2nc(C(F)(F)F)cc2C(F)(F)F)cc1 | – | 24 | – | – | – | –
8 | – | – | 1600 nM | Cc1ccnc(C)c1C(=O)Nc1ccc(-n2nc(C(F)(F)F)cc2C(F)(F)F)cc1 | – | – | – | – | – | –
9 | – | – | – | O=C(Nc1ccc(-n2nc(C(F)(F)F)cc2C(F)(F)F)cc1)c1ccccn1 | – | – | – | – | – | 14%
10 | 10000 nM | 16 nM | 240 nM | O=C(Nc1ccc(-n2nc(C(F)(F)F)cc2C(F)(F)F)cc1)c1ccncc1 | 25% | 42 | – | – | – | –
11 | 10000 nM | – | 960 nM | O=C(Nc1ccc(-n2nc(C(F)(F)F)cc2C(F)(F)F)cc1)c1cncs1 | – | 10 | – | – | – | –
12 | – | – | 3300 nM | O=C(Nc1ccc(-n2nc(C(F)(F)F)cc2C(F)(F)F)cc1)c1cccnc1O | – | – | – | – | – | –
13 | – | 94 nM | 220 nM | Cc1ccc(C(=O)Nc2ccc(-n3nc(C(F)(F)F)cc3C(F)(F)F)cc2)cn1 | 46% | > 45 | – | 27% | – | –
14 | 2500 nM | – | 720 nM | Cc1ccc(-c2cc(C(F)(F)F)nn2-c2ccc(NC(=O)c3snnc3C)cc2)cc1 | – | 3.5 | – | – | – | –
15 | – | 24 nM | 150 nM | O=C(Nc1ccc(-n2nc(C(F)(F)F)cc2C(F)(F)F)cc1)c1cncc(Br)c1 | 17% | > 67 | – | 29% | – | –
16 | 5100 nM | 18 nM | 160 nM | O=C(Nc1ccc(-n2nc(C(F)(F)F)cc2C(F)(F)F)cc1)c1cnccc1Cl | -18% | 32 | – | – | – | –

Row | IC50 [2] | IC50 (Jurkat [3]) | IC50 [4] | SMILES | inhibition in vivo at 30 mg/kg (Mus musculus [1]) | Ratio IC50 (Jurkat [5]) | ED50 (Rattus norvegicus) | inhibition (PC-12) | ED50 (Mus musculus [6]) | inhibition (Jurkat [7])
17 | – | – | – | O=C(Nc1ccc(-n2nc(C(F)(F)F)cc2C(F)(F)F)cc1)c1c[nH]cn1 | – | – | – | – | – | 29%
18 | 2400 nM | – | 780 nM | Nc1ccncc1C(=O)Nc1ccc(-n2nc(C(F)(F)F)cc2C(F)(F)F)cc1 | – | 3.1 | – | – | – | –
19 | – | 18 nM | 220 nM | Cc1nnsc1C(=O)Nc1ccc(-n2nc(C(F)(F)F)cc2C)cc1 | 24% | > 45 | – | 46% | – | –
20 | 2600 nM | 5.9 nM | 92 nM | Cc1nnsc1C(=O)Nc1ccc(-n2nc(C(F)(F)F)cc2Br)cc1 | 8.3% | 28 | – | – | – | –
21 | – | – | – | Cc1nnsc1C(=O)Nc1ccc(-n2ccc(C(F)(F)F)n2)cc1 | – | – | – | – | – | 40%
22 | – | 18 nM | 77 nM | O=C(Nc1ccc(-n2nc(C(F)(F)F)cc2C(F)(F)F)cc1)c1cncc(F)c1 | 44% | > 130 | – | 27% | – | –
23 | 4800 nM | – | 230 nM | COc1ccncc1C(=O)Nc1ccc(-n2nc(C(F)(F)F)cc2C(F)(F)F)cc1 | – | 21 | – | – | – | –
24 | – | 33 nM | 290 nM | Cc1cc(C)c(C(=O)Nc2ccc(-n3nc(C(F)(F)F)cc3C(F)(F)F)cc2)cn1 | 64% | > 34 | 1.3 mg/kg | 41% | – | –
25 | 4500 nM | – | 240 nM | O=C(Nc1ccc(-n2nc(C(F)(F)F)cc2C(F)(F)F)cc1)c1cccnc1Cl | – | 19 | – | – | – | –
26 | – | 34 nM | 110 nM | O=C(Nc1ccc(-n2nc(C(F)(F)F)cc2C(F)(F)F)cc1)c1cncc(Cl)c1 | 42% | > 91 | – | 31% | – | –
27 | – | – | 220 nM | Cc1nnsc1C(=O)Nc1ccc(-n2nc(C(F)(F)F)cc2C#N)cc1 | – | > 45 | – | 45% | – | –
28 | – | – | 460 nM | O=C(Nc1ccc(-n2nc(C(F)(F)F)cc2C(F)(F)F)cc1)c1nccs1 | – | > 22 | – | 37% | – | –
29 | – | – | – | O=C(Nc1ccc(-n2nc(C(F)(F)F)cc2C(F)(F)F)cc1)c1cnccc1O | – | – | – | – | – | 21%
30 | 2000 nM | – | 430 nM | O=C(Nc1ccc(-n2nc(C(F)(F)F)cc2C(F)(F)F)cc1)c1cnccc1C(F)(F)F | – | 5 | – | – | – | –
31 | 6300 nM | – | 290 nM | Cc1ccncc1C(=O)Nc1ccc(-n2nc(C(F)(F)F)cc2C(F)(F)F)cc1 | – | 20 | – | – | – | –
